Experimental data from ChEMBL document CHEMBL1955742, “Synthesis and SAR studies of phenanthroindolizidine and phenanthroquinolizidine alkaloids as potent anti-tumor agents” (2012).

tested on: HL-60; assay: Antiproliferative activity against human HL60 cells after 72 hrs by SRB assay; type: functional; conditions: Homo sapiens, HL-60, 72 h
Procedure, shortened: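 HL60 human promyelocytic leukemia cells were seeded and grown for 24 h, then given compounds and cultured for another 72 h. Read-out was SRB, per the table footnote. GI50 was obtained by the Logit method from three or more independent experiments.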

GI50	SMILES
600 nM	COc1ccc2c3c(c4cc(OC)c(OC)cc4c2c1)CN1CCCC[C@H]1C3
< 1 nM	COc1ccc2c3c(c4cc(OC)c(OC)cc4c2c1)C[C@H]1CCCN1C3 [(-)-ANTOFINE]
300 nM	COc1ccc2c3c(c4cc(OC)c(OC)cc4c2c1)CN1CCC[C@@H]1[C@@H]3O
300 nM	COc1ccc2c3c(c4cc(OC)c(OC)cc4c2c1)CN1CCC[C@@H]1C3
< 1 nM	COc1cc2c3c(c4cc(OC)c(OC)cc4c2cc1OC)CN1CCCC[C@H]1C3
300 nM	COc1cc2c3c(c4cc(OC)c(OC)cc4c2cc1OC)[C@H](N)[C@@H]1CCCN1C3
200 nM	COc1ccc2c3c(c4cc(OC)c(OC)cc4c2c1)C[C@@H]1CCCN1C3 [HYPOESTESTATIN 1]
40 nM	COc1ccc2c3c(c4cc(OC)c(OC)cc4c2c1)[C@H](O)[C@@H]1CCCCN1C3
< 1 nM	COc1ccc2c3c(c4cc(OC)c(OC)cc4c2c1)[C@@H](O)[C@H]1CCCCN1C3
60 nM	COc1ccc2c3c(c4cc(OC)c(OC)cc4c2c1)CN1CCC[C@H]1C3
50 nM	COc1ccc2c3c(c4cc(OC)c(OC)cc4c2c1)[C@H](NC(C)=O)[C@@H]1CCCN1C3
1200 nM	COc1ccc2c3c(c4cc(OC)c(OC)cc4c2c1)CN1CCC[C@H]1[C@H]3NC(C)=O
300 nM	COc1cc2c3c(c4cc(OC)c(OC)cc4c2cc1OC)[C@H](O)[C@@H]1CCCCN1C3
< 1 nM	COc1cc2c3c(c4cc(OC)c(OC)cc4c2cc1OC)[C@@H](O)[C@H]1CCCCN1C3
> 10000 nM	COc1ccc2c3c(c4cc(OC)c(OC)cc4c2c1)CN1CCC[C@H]1[C@H]3NC(=O)C(C)(C)C
< 1 nM	COc1ccc2c3c(c4cc(OC)c(OC)cc4c2c1)CN1CCCC[C@H]1[C@H]3O
> 10000 nM	COc1ccc2c3c(c4cc(OC)c(OC)cc4c2c1)[C@H](NC(=O)C(C)(C)C)[C@@H]1CCCN1C3
< 1 nM	COc1ccc2c3c(c4cc(OC)c(OC)cc4c2c1)CN1CCCC[C@@H]1[C@@H]3O
< 1 nM	COc1ccc2c3c(c4cc(OC)c(OC)cc4c2c1)CN1CCC[C@H]1[C@H]3O
> 10000 nM	COc1cc2c3c(c4cc(OC)c(OC)cc4c2cc1OC)[C@H](NC(=O)C(C)(C)C)[C@@H]1CCCN1C3

SMILES	GI50
COc1ccc2c3c(c4cc(OC)c(OC)cc4c2c1)C[C@H]1CCCCN1C3 [CRYPTOPLEURINE]	< 1 nM
COc1cc2c3c(c4cc(OC)c(OC)cc4c2cc1OC)CN1CCC[C@@H]1C3 [TYLOPHORINE]	100 nM

tested on: A549; assay: Antiproliferative activity against human A549 cells after 72 hrs by MTT assay; type: functional; conditions: Homo sapiens, A549, 72 h
Procedure, shortened: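 A549 human lung adenocarcinoma epithelial cells were seeded and grown for 24 h, then exposed to compounds for a further 72 h. Proliferation was read by MTT, as assigned in the table footnote. GI50 was calculated by the Logit method from at least three independent experiments.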

GI50	SMILES
700 nM	COc1ccc2c3c(c4cc(OC)c(OC)cc4c2c1)CN1CCCC[C@H]1C3
10 nM	COc1ccc2c3c(c4cc(OC)c(OC)cc4c2c1)C[C@H]1CCCN1C3 [(-)-ANTOFINE]
3700 nM	COc1ccc2c3c(c4cc(OC)c(OC)cc4c2c1)CN1CCC[C@@H]1[C@@H]3O
700 nM	COc1ccc2c3c(c4cc(OC)c(OC)cc4c2c1)CN1CCC[C@@H]1C3
60 nM	COc1cc2c3c(c4cc(OC)c(OC)cc4c2cc1OC)CN1CCCC[C@H]1C3
1100 nM	COc1cc2c3c(c4cc(OC)c(OC)cc4c2cc1OC)[C@H](N)[C@@H]1CCCN1C3
300 nM	COc1ccc2c3c(c4cc(OC)c(OC)cc4c2c1)C[C@@H]1CCCN1C3 [HYPOESTESTATIN 1]
1000 nM	COc1ccc2c3c(c4cc(OC)c(OC)cc4c2c1)[C@H](O)[C@@H]1CCCCN1C3
20 nM	COc1ccc2c3c(c4cc(OC)c(OC)cc4c2c1)[C@@H](O)[C@H]1CCCCN1C3
90 nM	COc1ccc2c3c(c4cc(OC)c(OC)cc4c2c1)CN1CCC[C@H]1C3
50 nM	COc1ccc2c3c(c4cc(OC)c(OC)cc4c2c1)[C@H](NC(C)=O)[C@@H]1CCCN1C3
1500 nM	COc1ccc2c3c(c4cc(OC)c(OC)cc4c2c1)CN1CCC[C@H]1[C@H]3NC(C)=O
400 nM	COc1cc2c3c(c4cc(OC)c(OC)cc4c2cc1OC)[C@H](O)[C@@H]1CCCCN1C3
70 nM	COc1cc2c3c(c4cc(OC)c(OC)cc4c2cc1OC)[C@@H](O)[C@H]1CCCCN1C3
> 10000 nM	COc1ccc2c3c(c4cc(OC)c(OC)cc4c2c1)CN1CCC[C@H]1[C@H]3NC(=O)C(C)(C)C
400 nM	COc1ccc2c3c(c4cc(OC)c(OC)cc4c2c1)CN1CCCC[C@H]1[C@H]3O
> 10000 nM	COc1ccc2c3c(c4cc(OC)c(OC)cc4c2c1)[C@H](NC(=O)C(C)(C)C)[C@@H]1CCCN1C3
300 nM	COc1ccc2c3c(c4cc(OC)c(OC)cc4c2c1)CN1CCCC[C@@H]1[C@@H]3O
30 nM	COc1ccc2c3c(c4cc(OC)c(OC)cc4c2c1)CN1CCC[C@H]1[C@H]3O
> 10000 nM	COc1cc2c3c(c4cc(OC)c(OC)cc4c2cc1OC)[C@H](NC(=O)C(C)(C)C)[C@@H]1CCCN1C3

SMILES	GI50
COc1ccc2c3c(c4cc(OC)c(OC)cc4c2c1)C[C@H]1CCCCN1C3 [CRYPTOPLEURINE]	< 1 nM
COc1cc2c3c(c4cc(OC)c(OC)cc4c2cc1OC)CN1CCC[C@@H]1C3 [TYLOPHORINE]	500 nM
